We go through 29 molecules from PubChem BioAssay AID489000 (The Scripps Research Institute Molecular Screening Center, 2010).

Usually IC50 stands for the concentration needed to halve the response being measured.

Active and inactive are the calls of the source.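 The calls were made as follows: active = IC50 for blocking EBNA-1 binding to its DNA probe at or below 10 µM; inactive = the rest.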

This experiment deals with Epstein-Barr virus nuclear antigen 1 (EBNA-1) DNA-binding domain. In words: EBNA-1 DNA-binding inhibitor potency, late-stage follow-up, biochemical, fluorescence polarization, dose response, powder samples (AID 489000). The settings on record: Recombinant EBNA-1 DBD, Cy5-DNA fluorescence polarization. A digest of the protocol:
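Assay system: E. coli-expressed EBNA-1 DBD protein; dosing: 10-point threefold dilution series from 148 µM nominal, 1.5% DMSO; incubation: 30 min pre-mix, 1 h with compound, RT; technique: fluorescence polarization, 620 nm excitation, 688 nm emission; benchmarks: Protein-free versus protein-only wells; replication: triplicate per compound concentration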
For the molecule `Cc1cc(C(=O)CSc2nnnn2-c2cccc(F)c2)c(C)n1CC1CCCO1` (centres undefined), the IC50 is > 148 µM (inactive).

On to `COCCn1c(C)cc(C(=O)CSc2nnnn2-c2ccccc2)c1C`, for which the IC50 is > 148 µM (inactive).

In the case of `Cc1ccccc1C(=O)Nc1nc2ccc(S(C)(=O)=O)cc2s1`, the IC50 was > 148 µM (inactive).

Turning to `Cc1cccc(C(=O)Nc2nc3ccc(S(C)(=O)=O)cc3s2)c1`, the IC50 entry was “inactive”.

As to `COc1ccc2sc(NC(=O)c3ccc(C)c(C)c3)nc2c1`, the IC50 is > 148 µM (inactive).

`Cc1cc(C(=O)CSc2nnnn2-c2ccccc2)c(C)n1Cc1cccs1`: the IC50 was > 148 µM (inactive).

Take `Cc1cc(C(=O)CSc2nnnn2C)c(C)n1CC1CCCO1` (centres undefined): the IC50 was > 148 µM (inactive).

Consider `Cc1cc(C(=O)CSc2nnnn2-c2ccc(Cl)cc2)c(C)n1CC1CCCO1` (centres undefined), for which the IC50 was > 148 µM (inactive).

`Cc1ccc(C(=O)Nc2nc3ccc(Br)cc3s2)cc1C`: the IC50 was > 148 µM (inactive).

Turning to `COc1ccccc1C(=O)Nc1nc2ccc(S(C)(=O)=O)cc2s1`, the IC50 was > 148 µM (inactive).

As to `Cc1cccc(-n2nnnc2SCC(=O)c2cc(C)n(CC3CCCO3)c2C)c1` (centres undefined), the IC50 was > 148 µM (inactive).

For `CCn1c(C)cc(C(=O)CSc2nnnn2-c2ccccc2)c1C`, the IC50 is > 148 µM (inactive).

As to `COc1ccc(-n2nnnc2SCC(=O)c2cc(C)n(CC3CCCO3)c2C)cc1` (centres undefined), the IC50 is > 16.4 µM (inactive).

Take `Cc1ccccc1-n1nnnc1SCC(=O)c1cc(C)n(CC2CCCO2)c1C` (centres undefined): the IC50 was > 148 µM (inactive).

Turning to `COc1cccc2sc(NC(=O)c3ccc(C)c(C)c3)nc12`, the IC50 is > 148 µM (inactive).

As to `COc1ccc2nc(NC(=O)c3ccc(C)c(C)c3)sc2c1`, the IC50 was > 148 µM (inactive).

Turning to `Cc1cc(C(=O)CSc2nnnn2C2CC2)c(C)n1CC1CCCO1` (centres undefined), the IC50 result is “inactive”.

Turning to `COc1ccc(C(=O)Nc2nc3ccc(S(C)(=O)=O)cc3s2)cc1`, the IC50 result was “inactive”.

As for `Cc1ccc(C(=O)Nc2nc3cc(F)ccc3s2)cc1C`, the IC50 is > 148 µM (inactive).

On to `CS(=O)(=O)c1ccc2nc(NC(=O)c3ccccc3Cl)sc2c1`, for which the IC50 is > 148 µM (inactive).

In the case of `Cc1ccc(C(=O)Nc2nc3ccc(S(C)(=O)=O)cc3s2)cc1`, the IC50 is > 148 µM (inactive).

Take `COc1cccc(C(=O)Nc2nc3ccc(S(C)(=O)=O)cc3s2)c1`: the IC50 result is “inactive”.

With `CS(=O)(=O)c1ccc2nc(NC(=O)c3cccc(F)c3)sc2c1`, the IC50 was > 148 µM (inactive).

In the case of `CS(=O)(=O)c1ccc2nc(NC(=O)c3cccc(Cl)c3)sc2c1`, the IC50 is > 148 µM (inactive).

As for `CS(=O)(=O)c1ccc2nc(NC(=O)c3ccc(Cl)cc3)sc2c1`, the IC50 result is “inactive”.

Consider `O=C(CSc1nnnn1-c1ccccc1)c1ccn(CC2CCCO2)c1` (centres undefined), for which the IC50 is > 148 µM (inactive).

In the case of `Cc1cc(C(=O)CSc2nnnn2-c2ccccc2)c(C)n1C`, the IC50 result was “inactive”.

For `Cc1ccc(C(=O)Nc2nc3cc(Br)ccc3s2)cc1C`, the IC50 was > 148 µM (inactive).

For `CS(=O)(=O)c1ccc2nc(NC(=O)c3ccccc3F)sc2c1`, the IC50 was > 148 µM (inactive).
